According to ChEMBL document CHEMBL1153949, “Design, synthesis, and structure-activity relationship of substrate competitive, selective, and in vivo active triazole and thiadiazole inhibitors of the c-Jun N-terminal kinase” (J Med Chem, 2009):
Active and inactive are the calls of the source. The calls are words filed in the database; no cut-off is given here.

What was measured:
[1] = Displacement of biotin-labeled pep-JIP11 from JNK at 100 uM by DELFIA assay
In short: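 GST-JNK added at 10 nM final with Eu-anti-GST antibody (1.9 nM) and compound in DMSO. Incubated 1 hr at 0 °C, washed 5 times, enhancement solution added, and Eu fluorescence read after 10 min (ex 340, em 615 nm). Controls: unlabeled peptide and no-compound blanks.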

[2] = Inhibition of JNK at 100 uM by time-resolved FRET assay
In short: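 LanthaScreen TR-FRET kinase assay. JNK 35 ng/mL with ATF2 substrate 400 nM and ATP 200 μM in 50 mM HEPES pH 7.5, 10 mM MgCl2, 1 mM EGTA, 0.01% Brij-35, with compound. Reaction ran 1 hr at room temperature. Terbium-labeled antibody plus EDTA added, incubated another hour, and read as the 520/495 nm emission ratio.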

[3] = target: Mitogen-activated protein kinase 14 (Homo sapiens, UniProt Q16539); experiment: Inhibition of p38alpha
Chain of Mitogen-activated protein kinase 14 (Q16539 whole entry): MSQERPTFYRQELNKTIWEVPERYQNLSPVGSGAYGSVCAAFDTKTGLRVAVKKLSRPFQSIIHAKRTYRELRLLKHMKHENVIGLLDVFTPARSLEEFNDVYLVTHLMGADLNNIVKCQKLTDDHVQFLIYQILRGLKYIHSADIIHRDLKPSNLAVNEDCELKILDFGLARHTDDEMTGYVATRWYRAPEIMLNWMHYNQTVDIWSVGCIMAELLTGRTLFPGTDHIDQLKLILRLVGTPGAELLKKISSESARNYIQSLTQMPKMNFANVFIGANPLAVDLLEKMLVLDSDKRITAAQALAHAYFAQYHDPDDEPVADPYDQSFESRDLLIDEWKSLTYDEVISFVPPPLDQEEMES

[4] = target: RAC-alpha serine/threonine-protein kinase (Homo sapiens) (UniProt P31749); experiment: Inhibition of AKT1 at 100 uM
Chain of RAC-alpha serine/threonine-protein kinase (Homo sapiens) (P31749 whole entry): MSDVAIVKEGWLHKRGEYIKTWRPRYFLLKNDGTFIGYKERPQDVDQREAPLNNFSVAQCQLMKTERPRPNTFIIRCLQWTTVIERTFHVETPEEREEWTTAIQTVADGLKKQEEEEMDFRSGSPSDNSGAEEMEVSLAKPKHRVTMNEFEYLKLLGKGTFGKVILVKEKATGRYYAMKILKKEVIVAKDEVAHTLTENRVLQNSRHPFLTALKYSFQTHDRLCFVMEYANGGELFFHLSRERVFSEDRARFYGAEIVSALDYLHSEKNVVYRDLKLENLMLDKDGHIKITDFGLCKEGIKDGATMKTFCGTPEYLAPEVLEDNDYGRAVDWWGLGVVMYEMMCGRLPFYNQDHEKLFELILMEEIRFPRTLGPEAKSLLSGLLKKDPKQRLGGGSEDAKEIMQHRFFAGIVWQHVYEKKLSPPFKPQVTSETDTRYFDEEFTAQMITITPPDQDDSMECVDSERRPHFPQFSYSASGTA

Furin = Furin (Homo sapiens, UniProt P09958); experiment: Inhibition of furin
Chain of Furin (P09958 whole entry): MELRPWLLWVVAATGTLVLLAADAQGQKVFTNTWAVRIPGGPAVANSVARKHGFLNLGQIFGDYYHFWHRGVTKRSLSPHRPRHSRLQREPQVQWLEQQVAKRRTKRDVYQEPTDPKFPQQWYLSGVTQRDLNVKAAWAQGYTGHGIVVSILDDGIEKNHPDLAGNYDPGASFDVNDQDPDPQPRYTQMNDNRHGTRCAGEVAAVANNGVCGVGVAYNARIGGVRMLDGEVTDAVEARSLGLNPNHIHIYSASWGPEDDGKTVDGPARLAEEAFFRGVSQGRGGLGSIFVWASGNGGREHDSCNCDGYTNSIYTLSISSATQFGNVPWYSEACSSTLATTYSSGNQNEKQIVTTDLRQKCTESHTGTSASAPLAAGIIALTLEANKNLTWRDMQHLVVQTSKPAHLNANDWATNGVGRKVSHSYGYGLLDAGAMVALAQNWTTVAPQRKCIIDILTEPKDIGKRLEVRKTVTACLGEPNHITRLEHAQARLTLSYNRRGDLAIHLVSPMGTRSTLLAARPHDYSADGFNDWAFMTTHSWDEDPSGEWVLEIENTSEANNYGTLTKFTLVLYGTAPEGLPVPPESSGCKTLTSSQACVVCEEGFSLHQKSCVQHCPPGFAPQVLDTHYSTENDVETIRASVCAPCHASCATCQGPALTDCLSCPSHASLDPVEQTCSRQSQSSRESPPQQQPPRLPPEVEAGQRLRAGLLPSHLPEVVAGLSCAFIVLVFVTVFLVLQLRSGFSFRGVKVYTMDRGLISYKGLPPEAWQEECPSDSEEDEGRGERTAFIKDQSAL

[5] = Inhibition of lethal factor
[6] = Displacement of biotin-labeled pep-JIP11 from JNK by DELFIA assay
[7] = Selectivity for JNK over p38 alpha
[8] = Inhibition of TNF-alpha-stimulated JNK phosphorylation expressed in HeLa cells by time-resolved FRET assay; assay type: cell-based
In short: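 HeLa cells stably expressing GFP-c-Jun(1–79), seeded at 10000/well in phenol red-free Opti-MEM with 1% charcoal/dextran-treated FBS, incubated overnight. Compound pretreatment 60 min, then TNF-α 2 ng/ml for 30 min. Cells lysed in buffer containing 2 nM Tb-anti-phospho-c-Jun (Ser73) antibody and equilibrated 1 hr at room temperature. TR-FRET read at 520/490 nm; EC50 taken from the concentration series.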

Mus musculus = experiment: Enhancement of insulin insensitivity in BKS.Cg-+Lepr'db/-+Lepr'db/OlaHsd db/db mouse model assessed as reduction in blood glucose levels at 25 mg/kg, ip administered 30 mins before insulin injection; assay type: functional, organism-based; design: dose 25 mg/kg
In short: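 Male db/db mice, 11 weeks old, randomized by blood glucose and fasted 6 h. Compound given at 25 mg/kg i.p., then bovine insulin 0.75 mg/kg i.p. 30 min later. Blood glucose read from tail snips with a hand-held meter at set time points; food returned at 3 h. n=6; means ± S.D.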

[9] = Metabolic stability in rat liver microsomes at 4 uM; assay type: ADME, Microsome

In the case of `O=[N+]([O-])c1ccc(Sc2nnc(O)n2-c2ccccc2)s1`, the inhibition [1] is reported as 55% and the inhibition [2] is reported as 22%.
In the case of `O=[N+]([O-])c1ccc(CSc2nnc(SCc3ccc([N+](=O)[O-])cc3)s2)cc1`, the inhibition [1] is reported as “inactive”.
In the case of `O=C(Nc1nnc(Sc2ncc([N+](=O)[O-])s2)s1)c1ccc(F)cc1`, the inhibition [1] is reported as “inactive”.
`Cn1cccc1-c1nnc(Sc2ncc([N+](=O)[O-])s2)n1-c1ccc(Cl)cc1Cl` showed an IC50 [3] greater than 100 µM, an inhibition [4] of 14% and an IC50 (Furin) greater than 50 µM. For the same compound, the IC50 [5] was greater than 100 µM.
In the case of `c1ccc(CSc2nnc(SCc3ccccc3)s2)cc1`, the inhibition [1] is reported as “inactive”.
With `Oc1nnc(SCc2ccccc2)n1-c1ccc2c(c1)OCCO2` the inhibition [1] was “inactive” and the inhibition [2] was 2%.
With `O=[N+]([O-])c1cnc(Sc2nnc(O)n2-c2ccc3c(c2)OCCO3)s1` the IC50 [6] was 0.108 µM.
With `O=[N+]([O-])c1cnc(Sc2nnc(O)n2-c2ccc(F)c(F)c2)s1` the inhibition [1] was 73%.
For `O=[N+]([O-])c1cnc(Sc2nnc(Sc3ncc([N+](=O)[O-])s3)s2)s1`, the IC50 [3] was greater than 100 µM, the inhibition [4] was 27% and the IC50 (Furin) was greater than 50 µM. The IC50 [5] was greater than 100 µM.
For `Nc1nnc(Sc2ncc([N+](=O)[O-])s2)s1`, the Ratio IC50 [7] was 142, the Activity [6] was “Dose-dependent effect” and the IC50 [3] was greater than 100 µM. It also gave an inhibition [4] of 11%, an IC50 (Furin) greater than 50 µM and an IC50 [5] greater than 100 µM. The EC50 [8] was 6.23 µM, the Activity (Mus musculus) was “Active” and the half-life at 4 µM [9] was 27 min.
For `Fc1ccc(CSc2nnc(SCc3ccc(F)cc3)s2)cc1`, the inhibition [1] was “inactive”.
For `O=[N+]([O-])c1cccc(CSc2nnc(SCc3cccc([N+](=O)[O-])c3)s2)c1`, the inhibition [1] was “inactive”.
For `CCSc1nnc(O)n1-c1ccccc1`, the inhibition [1] was “inactive” and the inhibition [2] was 16%.
For `CCCCSc1nnc(O)n1-c1ccccc1`, the inhibition [1] was “inactive” and the inhibition [2] was 25%.
In the case of `O=[N+]([O-])c1ccc(-n2c(O)nnc2Sc2ncc([N+](=O)[O-])s2)cc1`, the inhibition [4] is reported as 20% and the IC50 [5] is reported as greater than 100 µM.
In the case of `Nc1nnc(SCc2ccc(F)cc2)s1`, the IC50 [6] is reported as greater than 1 µM.
With `COc1ccc(CSc2nnc(SCc3ccc(OC)cc3)s2)cc1` the inhibition [1] was “inactive”.
With `O=c1[nH]nc(Sc2ncc([N+](=O)[O-])s2)n1-c1ccc([N+](=O)[O-])cc1` the IC50 [3] was greater than 100 µM and the IC50 (Furin) was greater than 50 µM.
